Screens from PubChem BioAssay.
Sampled rows, rich in hits. Any-hit rate of the full collection: about 0.74%.
Calb biofilm kill: mixtures killing C. albicans biofilm; C. albicans biofilm persisters + clotrimazole, fluorescence viability; primary screen in compound mixtures of four per well; AID 1242; inhibition, % at 7.6 µM; actives 0.02% (n = 120,000);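 active = inhibition above 30.3% in the primary screen of four-compound pools, then above 30% when the compound was retested; inconclusive = passed the primary limit but could not be retested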;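 also: compounds exposed to preformed 24 h biofilms for 48 h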
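Assay system: C. albicans biofilms / Medium: RPMI/MOPS medium, pH 7.0 / Schedule: biofilm formation 24 h, compound exposure 48 h, 37 °C / Measured by: Alamar Blue fluorescence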
RGS4-Gao reg: human RGS4-Galphao interaction regulation | Multiplexed bead flow cytometry, RGS4-Galphao binding; actives lie on both sides | binding response (% of control), % at 10 µM | actives 0.33% (n = 220,000); in the data active = binding response below about 49% or above about 150%; inactive = in between;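 also: fluorescent Galphao activated with aluminum fluoride binding bead-coupled RGS4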
RGS7-Gao: modulates binding of RGS7 to human Galphao | P09471 | Multiplexed bead flow cytometry; actives lie on both sides | binding response (% of control), % at 10 µM | actives 0.35% (n = 220,000); in the data active = binding response below about 49% or above about 150%; inconclusive = no clear call, values can overlap the other calls; inactive = in between;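 also: fluorescent Galphao held in activated GDP-AlF4 state binding bead-coupled RGS7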
RGS16-Gao: modulates binding between human RGS16 and Galphao; O15492+P09471; bead-based flow cytometry RGS16-Galphao binding, fluorescence; actives lie on both sides; binding response (% of control), % at 10 µM; actives 0.38% (n = 220,000); AID 1441;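 also: Galphao activated by GDP with aluminum fluoride before binding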
RGS8-Gao: modulates binding of RGS8 to human Galphao; AID 1423; P09471; response (percent of control binding), % at 10 µM; actives 0.34% (n = 220,000); multiplexed bead flow cytometry; actives lie on both sides; in the data active = response below about 60% or above about 140%; inactive = in between;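 also: Galphao activated as the GDP aluminium fluoride complex binding bead-coupled RGS8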
RGS4-Gao HTS: regulators of human RGS4-Galphao interaction; shares compounds with RGS16-Gao; multiplexed bead flow cytometry, RGS–Galpha-o binding; actives 99% (n = 1,600); RGS4–Galpha-o binding response, % at 10 µM;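 also: fluorescently labeled Galpha-o bound to GDP with aluminium fluoride binding biotinylated RGS beads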
Target sequence (P09471 whole entry, looked up): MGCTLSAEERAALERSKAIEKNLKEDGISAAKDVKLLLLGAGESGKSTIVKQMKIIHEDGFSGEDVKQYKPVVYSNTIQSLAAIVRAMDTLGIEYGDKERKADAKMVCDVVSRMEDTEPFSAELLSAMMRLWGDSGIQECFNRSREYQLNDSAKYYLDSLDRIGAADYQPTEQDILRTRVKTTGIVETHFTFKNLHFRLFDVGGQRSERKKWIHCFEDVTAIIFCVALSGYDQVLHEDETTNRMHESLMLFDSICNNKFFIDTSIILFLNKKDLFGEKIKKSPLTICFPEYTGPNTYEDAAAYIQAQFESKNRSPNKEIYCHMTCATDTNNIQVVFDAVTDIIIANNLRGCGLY
Target sequence (P49798 whole entry, looked up): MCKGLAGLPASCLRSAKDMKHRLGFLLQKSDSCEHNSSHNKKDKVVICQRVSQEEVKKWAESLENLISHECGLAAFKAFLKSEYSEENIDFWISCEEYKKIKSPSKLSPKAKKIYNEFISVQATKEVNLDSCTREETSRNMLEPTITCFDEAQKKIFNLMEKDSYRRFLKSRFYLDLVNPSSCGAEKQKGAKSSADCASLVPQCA
Biotin-avidin: counter-screen: compounds disrupting biotin binding to avidin beads; shares compounds with RGS16-Gao; streptavidin beads, fluorescein-biotin binding, flow cytometry; inhibition, % at 10 µM; 1,700 tested, under 10 active; AID 1783;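 active = inhibition above 50%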;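 also: median green fluorescence of gated singlet beads compared with DMSO control wells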
RGS8-Gao confirm: confirmation of regulators of human RGS8-Galphao interaction; shares compounds with RGS16-Gao; bead-based flow cytometry RGS8-Galphao binding, fluorescence; actives lie on both sides; binding response (% of control), % at 10 µM; actives 3% (n = 1,700); in the data active = binding response below about 72% or above about 130%; inactive = in between;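 also: Galphao activated as GDP AlF4 complex before binding bead RGS8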
RGS7-Gao single: RGS7-Galphao interaction regulation, single point confirmation. shares compounds with RGS16-Gao. response (percent of control binding), % at 10 µM. AID 1837. actives 7.8% (n = 1,700). bead-based flow cytometry RGS7-Galphao binding; actives lie on both sides; in the data active = response below about 75% or above about 130%; inactive = in between;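 also: fluorescent Galphao activated with GDP and aluminum fluoride binding bead-coupled RGS7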
RGS16-Gao single: confirmation of regulators of human RGS16-Galphao interaction; actives 4% (n = 1,700); AID 1838; bead-based flow cytometry, RGS16-Galphao binding; actives lie on both sides; shares compounds with RGS16-Gao; response (% of control binding), % at 10 µM; in the data active = response below about 74% or above about 130%; inactive = in between;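 also: Galphao activated as the GDP aluminium fluoride complex binding bead-coupled RGS16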
RGS4-Gao single: RGS4-Galphao interaction regulation, single point confirmation. shares compounds with RGS16-Gao. RGS4-Galphao binding, multiplexed bead flow cytometry; actives lie on both sides. binding response (% of control), % at 10 µM. actives 4% (n = 1,700). AID 1840; in the data active = binding response below about 74% or above about 130%; inactive = in between
RGS19-Gao conf: RGS19-Galphao interaction regulation, single point confirmation; shares compounds with RGS16-Gao; bead-based flow cytometry RGS19-Galphao binding; actives lie on both sides; response (percent of control binding), % at 10 µM; actives 5% (n = 1,700); AID 1841; in the data active = response below about 50% or above about 160%; inactive = in between
A number is an active result; – = inactive; ? = inconclusive; · = no result shown; [ ] = dose if it differs, or a comment. Unless noted, no rule for the calls is given here.

SMILES	Calb biofilm kill	RGS4-Gao reg	RGS7-Gao	RGS16-Gao	RGS8-Gao	Biotin-avidin	RGS8-Gao confirm	RGS7-Gao single	RGS16-Gao single	RGS4-Gao single	RGS19-Gao conf	others
CCN(c1cccc(C)c1)c1nc2ccsc2c(=O)s1	·	–	–	–	–	·	·	·	·	·	·
O=C(CNC(=O)/C(=C\c1ccc(F)cc1)NC(=O)c1ccccc1)OCc1ccccc1	·	–	172[activator]	–	–	·	·	·	·	·	·	RGS4-Gao HTS=125
O=C(O)CC1(CC(=O)Nc2ccc(F)c(Cl)c2)CCCCC1	–	–	?	–	–	·	·	·	·	·	·
Cc1ccc([N+](=O)[O-])cc1NC(=O)/C=C/C(=O)O	–	–	?	–	–	·	·	·	·	·	·
CC(C)c1ccc(NC(=O)COC(=O)C2=COCCO2)cc1	·	–	–	–	–	·	·	·	·	·	·
Cn1c(-c2ccc[nH]c2=O)nc2cc(Cl)ccc21	·	–	–	–	–	·	·	·	·	·	·
O=S(=O)(N/N=C/c1ccccc1F)c1ccccc1	–	22	?	11	14	–	–	–	–	–	–
CCCN(C(=O)CCl)C1=CCCCC1	–	–	–	–	–	·	·	·	·	·	·
Cc1ccc(Nc2c(-c3ccc(N(C)C)cc3)nc3ncccn23)cc1	–	–	?	–	–	·	·	·	·	·	·
Cc1ccccc1-n1c(-c2ccncc2)n[nH]c1=S	–	–	–	18	–	–	–	–	–	–	–	RGS4-Gao HTS=91
O=C(C(=O)N1CCCc2ccccc21)N1CCCc2ccccc21	–	–	–	182[activator]	–	–	–	–	–	–	–	RGS4-Gao HTS=105
COc1ccc(CN2CCC(C(=O)N3CCN(c4ccccc4F)CC3)CC2)cc1OC	·	–	–	–	141[activator]	·	·	·	·	·	·	RGS4-Gao HTS=135
C=CCn1c(=O)[nH]c2cc(C(=O)N3CC=C(c4ccccc4)CC3)ccc2c1=O	–	–	?	–	–	·	·	·	·	·	·
COC(=O)c1ccccc1NC(=O)CN1C(=O)CSC1=O	·	·	·	·	·	–	–	–	–	–	–
N=C1c2ccccc2CN1NC(=O)c1cccc(S(=O)(=O)N2CCOCC2)c1	–	–	–	236[activator]	–	–	–	165[activator]	126[activator]	127[activator]	324[activator]	RGS4-Gao HTS=116
CC12C(=O)N(c3nccs3)C(=O)C1C1C=CC2C1 (stereo unspecified)	·	·	·	·	·	–	–	–	–	–	–
CCCC(=O)NCn1nnc(-c2ccc(Cl)cc2)n1	–	346[activator]	295[activator]	273[activator]	–	–	–	–	–	–	–
C/C(=N/NC(=O)c1cccs1)c1cccc(NC(=O)C2CC2)c1	·	–	–	–	–	·	·	·	·	·	·
COc1c(C(CC(C)C)OC(C)=O)ccc2c1C(=O)OCc1cc(C)cc(O)c1O2 (stereo unspecified)	–	–	?	–	–	·	·	·	·	·	·
O=C1NCC(O)=C1C=NC12CC3CC(CC(C3)C1)C2	·	–	–	–	–	–	–	–	–	–	–
Cc1cc(C(=O)Nc2nc3c(C)cccc3s2)c(C)o1	·	–	–	17	–	–	–	–	–	–	–	RGS4-Gao HTS=72
CC(C)C1Oc2cc3oc(=O)ccc3cc2C1=O (stereo unspecified)	–	–	–	5.7	57.3	–	–	–	–	–	–	RGS4-Gao HTS=56.1
CC1Cc2ccccc2N1C(=O)CCn1c(=O)sc2ccccc21 (stereo unspecified)	–	–	?	–	–	·	·	·	·	·	·
